# Experimental data published in ChEMBL document CHEMBL3526081 (Drug Metab Dispos, 2011).
# Columns and labels:
# Liver microsome [1] = experiment: Drug metabolism in beagle dog liver microsomes assessed as 5beta-hydroxylcinobufaginn formation at 100 uM at 37 degC after 30 mins by UFLC-ESI-MS analysis; assay type: ADME, Canis lupus familiaris; conditions: 0.5 h, read-out: Km(app)
# Method in brief: (§1)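 Liver microsomes (0.3 mg protein/ml) incubated with 100 µM substrate at 37°C for 30 min, in 100 mM potassium phosphate pH 7.4 with NADPH-generating system (1 mM NADP+, 10 mM glucose 6-phosphate, 1 unit/ml G6PDH, 4 mM MgCl2). Acetonitrile ≤1% final. Stopped with ice-cold acetonitrile and centrifuged. Metabolites identified by UFLC-ESI-MS and quantified by UFLC-DAD at 294 nm against authentic standard curves.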
# Liver microsome [2] = experiment: Drug metabolism in human liver microsomes assessed as 1alpha-hydroxylcinobufagin formation at 100 uM at 37 degC after 30 mins […] in presence of 50 uM triethylenethiophosphoramide CYP2B6 inhibitor; assay type: ADME; conditions: 0.5 h
# Liver microsome [3] = experiment: Drug metabolism in human liver microsomes assessed as 5beta-hydroxylcinobufagin formation at 100 uM at 37 degC after 30 mins by UFLC-ESI-MS analysis in presence of 10 uM quinidine CYP2D6 inhibitor; assay type: ADME; conditions: 0.5 h
# Method in brief: (§2)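 Pooled human liver microsomes (10 donors, both sexes) in 100 mM potassium phosphate pH 7.4 were incubated with CB and a selective P450 inhibitor. Reaction was started with NADPH-generating system after 3 min preincubation at 37°C and stopped with ice-cold acetonitrile. Hydroxylated products were quantified by UFLC-DAD at 294 nm; three experiments in duplicate.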
# Liver microsome [4] = experiment: Drug metabolism in beagle dog liver microsomes assessed as 5beta-hydroxylcinobufaginn formation per mg of protein at 100 uM at 37 degC after 30 mins by UFLC-ESI-MS analysis; assay type: ADME, Canis lupus familiaris; conditions: 0.5 h; method in brief: as §1
# Liver microsome [5] = experiment: Drug metabolism in human liver microsomes assessed as 5beta-hydroxylcinobufagin formation at 100 uM at 37 degC after 30 mins […] in presence of 2.5 uM 8-methoxypsoralen CYP2A6 inhibitor; assay type: ADME; conditions: 0.5 h
# Liver microsome [6] = experiment: Drug metabolism in beagle dog liver microsomes assessed as 1alpha-hydroxylcinobufagin formation at 100 uM at 37 degC after 30 mins by UFLC-ESI-MS analysis in presence of NADPH-generating system; assay type: ADME, Canis lupus familiaris; conditions: 0.5 h; method in brief: as §1
# [7] = Drug metabolism in cynomolgus monkey liver microsomes assessed as 1alpha-hydroxylcinobufagin formation at 100 uM at 37 degC after 30 mins by UFLC-ESI-MS analysis in presence of 1 uM ketoconazole CYP3A4 inhibitor; assay type: ADME, Macaca fascicularis; conditions: 0.5 h
# Method in brief: (§3)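 Chemical inhibition: selective P450 inhibitors (furafylline, sulfaphenazole, ketoconazole) added to liver microsome incubations in 100 mM potassium phosphate pH 7.4 with NADPH-generating system at 37°C. Hydroxylated metabolite formation quantified by UFLC at 294 nm against standards. Mean ± S.D. of three experiments in duplicate.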
# Liver microsome [8] = experiment: Ratio of Vmax/Km in beagle dog liver microsomes assessed as 1alpha-hydroxylcinobufagin formation at 100 uM […] by UFLC-ESI-MS analysis; assay type: ADME, Canis lupus familiaris; conditions: 0.5 h
# Liver microsome [9] = experiment: Ratio of Vmax/Km in beagle dog liver microsomes assessed as 5beta-hydroxylcinobufaginn formation at 100 uM […] by UFLC-ESI-MS analysis; assay type: ADME, Canis lupus familiaris; conditions: 0.5 h
# [10] = Drug metabolism in Colony-bred Chinese Bama minipig liver microsomes assessed as 1alpha-hydroxylcinobufagin formation at 100 uM at 37 degC after 30 mins by UFLC-ESI-MS analysis in presence of 10 uM sulfaphenazole CYP2C9 inhibitor; assay type: ADME, Sus scrofa; conditions: pig, 0.5 h; method in brief: as §3
# Liver = experiment: Ratio of Vmax/Km in Swiss-Hauschka (ICR) mouse liver microsomes assessed as 5beta-hydroxylcinobufaginn formation at 100 uM […] by UFLC-ESI-MS analysis; assay type: ADME; conditions: 0.5 h
# [11] = Drug metabolism in Swiss-Hauschka (ICR) mouse liver microsomes assessed as 1alpha-hydroxylcinobufagin formation at 100 uM at 37 degC after 30 mins by UFLC-ESI-MS analysis in presence of 10 uM sulfaphenazole CYP2C9 inhibitor; assay type: ADME; conditions: 0.5 h; method in brief: as §3
# [12] = Drug metabolism in Swiss-Hauschka (ICR) mouse liver microsomes assessed as 1alpha-hydroxylcinobufagin formation per mg of protein at 100 uM at 37 degC after 30 mins by UFLC-ESI-MS analysis; assay type: ADME; conditions: 0.5 h; method in brief: as §1
# [13] = Drug metabolism in Swiss-Hauschka (ICR) mouse liver microsomes assessed as 1alpha-hydroxylcinobufagin formation at 100 uM at 37 degC after 30 mins by UFLC-ESI-MS analysis in presence of 10 uM furafylline CYP1A2 inhibitor; assay type: ADME; conditions: 0.5 h; method in brief: as §3
# [14] = Drug metabolism in Colony-bred Chinese Bama minipig liver microsomes assessed as 5beta-hydroxylcinobufagin formation at 100 uM at 37 degC after 30 mins by UFLC-ESI-MS analysis in presence of NADPH-generating system; assay type: ADME, Sus scrofa; conditions: pig, 0.5 h; method in brief: as §1
# Liver microsome [15] = experiment: Drug metabolism in human liver microsomes assessed as 5beta-hydroxylcinobufagin formation at 100 uM at 37 degC after 30 mins by UFLC-ESI-MS analysis in presence of 10 uM furafylline CYP1A2 inhibitor; assay type: ADME; conditions: 0.5 h; method in brief: as §2
# Liver microsome [16] = experiment: Drug metabolism in human liver microsomes assessed as 1alpha-hydroxylcinobufagin formation at 100 uM at 37 degC after 30 mins […] in presence of 1 uM ketoconazole CYP3A4 inhibitor; assay type: ADME; conditions: 0.5 h
# Liver microsome [17] = experiment: Drug metabolism in human liver microsomes assessed as 5beta-hydroxylcinobufagin formation at 100 uM at 37 degC after 30 mins […] in presence of 10 uM sulfaphenazole CYP2C9 inhibitor; assay type: ADME; conditions: 0.5 h
# [18] = Drug metabolism in Swiss-Hauschka (ICR) mouse liver microsomes assessed as 5beta-hydroxylcinobufaginn formation at 100 uM at 37 degC after 30 mins by UFLC-ESI-MS analysis; assay type: ADME; conditions: 0.5 h, read-out: Km(app); method in brief: as §1
# [19] = Drug metabolism in Swiss-Hauschka (ICR) mouse liver microsomes assessed as 5beta-hydroxylcinobufagin formation at 100 uM at 37 degC after 30 mins by UFLC-ESI-MS analysis in presence of NADPH-generating system; assay type: ADME; conditions: 0.5 h; method in brief: as §1
# Liver microsome [20] = experiment: Drug metabolism in human liver microsomes assessed as 5beta-hydroxylcinobufagin formation at 100 uM at 37 degC after 30 mins by UFLC-ESI-MS analysis in presence of NADPH-generating system; assay type: ADME; conditions: 0.5 h
# Method in brief: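 CB (100 µM; acetonitrile ≤1% final) was incubated with pooled HLM (0.3 mg/ml) plus NADPH-generating system (1 mM NADP+, 10 mM glucose 6-phosphate, 1 unit/ml G6PDH, 4 mM MgCl2) in pH 7.4 phosphate buffer at 37°C for 30 min. Products were identified by UFLC-ESI-MS and quantified by UFLC-DAD at 294 nm.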
# Liver microsome [21] = experiment: Drug metabolism in human liver microsomes assessed as 1alpha-hydroxylcinobufagin formation at 100 uM at 37 degC after 30 mins […] in presence of 10 uM furafylline CYP1A2 inhibitor; assay type: ADME; conditions: 0.5 h
# Liver microsome [22] = experiment: Ratio of Vmax/Km in human liver microsomes assessed as 5beta-hydroxylcinobufaginn formation at 100 uM at 37 degC […] by UFLC-ESI-MS analysis; assay type: ADME; conditions: 0.5 h
# [23] = Ratio of Vmax/Km in cynomolgus monkey liver microsomes assessed as 5beta-hydroxylcinobufaginn formation at 100 uM […] by UFLC-ESI-MS analysis; assay type: ADME, Macaca fascicularis; conditions: 0.5 h
# [24] = Ratio of Vmax/Km in Colony-bred Chinese Bama minipig liver microsomes assessed as 1alpha-hydroxylcinobufagin formation at 100 uM […] by UFLC-ESI-MS analysis; assay type: ADME, Sus scrofa; conditions: pig, 0.5 h
structure (smiles),measurement,setting,value
CC(=O)O[C@H]1[C@H]2O[C@]23[C@@H]2CC[C@@H]4C[C@@H](O)CC[C@]4(C)[C@H]2CC[C@]3(C)[C@H]1c1ccc(=O)oc1 [CINOBUFAGIN],Km,Liver microsome [1],3.4 µM
same,Drug metabolism,Liver microsome [2],metabolite_detected
same,Drug metabolism,Liver microsome [3],metabolite_detected
same,Vmax,Liver microsome [4],0.44 nmol/min/mg
same,Drug metabolism,Liver microsome [5],metabolite_detected
same,Drug metabolism,Liver microsome [6],metabolite_detected
same,Drug metabolism,[7],metabolite_not_detected
same,Vmax/Km,Liver microsome [8],387.9 µL/min/mg
same,Vmax/Km,Liver microsome [9],129.4 µL/min/mg
same,Drug metabolism,[10],metabolite_detected
same,Vmax/Km,Liver,644.6 µL/min/mg
same,Drug metabolism,[11],metabolite_detected
same,Vmax,[12],8.39 nmol/min/mg
same,Drug metabolism,[13],metabolite_detected
same,Drug metabolism,[14],metabolite_detected
same,Drug metabolism,Liver microsome [15],metabolite_detected
same,Drug metabolism,Liver microsome [16],metabolite_not_detected
same,Drug metabolism,Liver microsome [17],metabolite_detected
same,Km,[18],10.1 µM
same,Drug metabolism,[19],metabolite_detected
same,Drug metabolism,Liver microsome [20],metabolite_detected
same,Drug metabolism,Liver microsome [21],metabolite_detected
same,Vmax/Km,Liver microsome [22],57.4 µL/min/mg
same,Vmax/Km,[23],216.5 µL/min/mg
same,Vmax/Km,[24],14.5 µL/min/mg
